Source: PubChem BioAssay (Broad Institute)
Hits are enriched below; roughly 0.44% of the tested compounds scored in any of these assays.
ERp5 block: ERp5 (human) disulfide isomerase inhibition; AID 651711; ERp5 insulin aggregation, absorbance 650 nm, 90 min; inhibition, % at 9.99 µM; Q15084; 350,000 tested, 0.05% active;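 active = mean replicate inhibition above about 25%, with every replicate also reaching it, limit read from the data, passing the limit was not always enough; inconclusive = only one of those two criteria met; inactive = neither criterion met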
Target sequence (Q15084 whole entry, looked up): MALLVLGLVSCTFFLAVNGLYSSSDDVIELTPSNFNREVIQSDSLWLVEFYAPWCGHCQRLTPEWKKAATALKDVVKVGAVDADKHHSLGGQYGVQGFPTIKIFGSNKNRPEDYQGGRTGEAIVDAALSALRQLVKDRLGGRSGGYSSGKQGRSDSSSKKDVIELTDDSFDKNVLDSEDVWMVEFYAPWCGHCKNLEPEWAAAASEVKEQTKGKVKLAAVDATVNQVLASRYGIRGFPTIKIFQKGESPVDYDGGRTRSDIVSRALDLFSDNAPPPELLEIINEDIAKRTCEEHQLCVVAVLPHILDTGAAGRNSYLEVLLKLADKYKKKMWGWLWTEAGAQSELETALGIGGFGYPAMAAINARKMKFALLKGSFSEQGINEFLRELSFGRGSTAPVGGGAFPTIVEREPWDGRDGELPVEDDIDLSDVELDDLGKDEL
PglD DTNB: PglD (C. jejuni) enzyme inhibition; purified PglD enzyme, DTNB colorimetric CoA detection; inhibition, % at 12.5 µM; 360,000 tested, 0.098% active; AID 602405; in the data active = inhibition above about 16%, passing the limit was not always enough; inconclusive = no clear call, values can overlap the other calls
S100A4 inh HTS: blocks human S100A4 binding to myosin IIA peptide | P26447 | S100A4/TAMRA-MyoIIA peptide fluorescence polarization | inhibition, % at 10.7 µM | 360,000 tested, 0.14% active | AID 652163;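 active = mean inhibition of at least 70% across replicates, with every replicate also reaching that level; inconclusive = mean inhibition reaches 70% but some replicates fall short; inactive = mean inhibition below 70%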
Target sequence (P26447 whole entry, looked up): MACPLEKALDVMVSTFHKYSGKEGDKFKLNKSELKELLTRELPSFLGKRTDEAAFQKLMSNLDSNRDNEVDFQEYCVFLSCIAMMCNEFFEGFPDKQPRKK
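Assay system: human S100A4 monomer with TAMRA-labelled myosin IIA peptide / Buffer or medium: Calcium-containing HEPES buffer, pH 7.2 / Reagent: TAMRA-labelled myosin IIA heavy-chain peptide probe, 5 nM / Compound: one dose per compound / Timing: polarization read 5 min after assay mix addition, stable 5–60 min / Benchmarks: neutral control DMSO, positive control TFP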
FN deposition inh: fibronectin deposition inhibition; AH1F fibroblasts, Alexa488-fibronectin deposition fluorescence, overnight; inhibition, % at 12.6 µM; 350,000 tested, 0.086% active; AID 743247;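 active = mean inhibition across replicates of 30% or more, regardless of how many single replicates reach that level; inconclusive = mean under 30% yet at least half of replicates reach 30%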;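 note: positive control wells lacked labelled fibronectin entirely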
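Assay system: AH1F fibroblasts assembling fluorescent fibronectin matrix; Amount: 10000 AH1F cells per well; Buffer or medium: DMEM, 2% serum; Probe or stimulus: Alexa488-fibronectin, 24 nM final in well; Doses: single compound dose, delivered by pin transfer; Incubation: 1 h adhesion, overnight exposure; Measured by: fluorescence 485/525 nm; Read-out: fibronectin deposition inhibition.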
RAD54 inh: RAD54 (human) branch migration inhibition | Q92698 | RAD54 Holliday junction branch migration, FAM/BHQ fluorescence | inhibition, % at 10.4 µM | 360,000 tested, 0.14% active;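 active = mean normalized replicate activity at least 40 and at least half of replicates scoring 40 or more; inconclusive = only one of the two criteria met; inactive = mean below 40 and under half of replicates reaching 40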;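 note: 0% = median of neutral control wells and 100% = median of positive control wells; inhibitors cause a drop in the FAM fluorescence signal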
PDI turbidity: inhibitors of human protein disulfide isomerase. P07237. PDI insulin aggregation turbidity, A650, 90 min. inhibition, % at 10 µM. 350,000 tested, 0.052% active. AID 588391;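 active = mean inhibition across replicates of 30% or more, whatever share of single replicates reach that level; inconclusive = mean inhibition below 30% while every single replicate reaches 30%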
PglD inh SP: PglD (C. jejuni) inhibition confirmation; shares compounds with PglD DTNB; Purified C. jejuni PglD, DTNB absorbance 412 nm; inhibition, % at 20 µM; 320 tested, under 10 active;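 active = mean inhibition across replicates of at least 20% with every single replicate also at 20% or more; inconclusive = mean inhibition at least 20% but some replicate falls below 20%; inactive = mean inhibition under 20% and not all replicates reach it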;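 note: initial rate of CoA release by acetyl transfer from AcCoA to the UDP-4-amino sugar; 0% = median of neutral control wells and 100% = median of positive control wells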
* marks the source's active call; other numbers are inactive results.

How did CCN(CC)C(=O)c1ccccc1NC(=O)c1ccccc1 do in these assays?
ERp5 block: 3; PglD DTNB: 29*; S100A4 inh HTS: -7; FN deposition inh: 5; RAD54 inh: -1; PDI turbidity: 6; PglD inh SP: 0

How did CCN=C1Sc2nc3ccc(OCC)cc3cc2CN1CCOC do in these assays?
PglD DTNB: 21*; FN deposition inh: 4; RAD54 inh: -2; PDI turbidity: 7; PglD inh SP: -1

What do the screens show for `COC(=O)Nc1ccc(S(=O)(=O)Nc2cc(C(F)(F)F)c[nH]c2=O)cc1`?
ERp5 block: -1; PglD DTNB: 31*; S100A4 inh HTS: -1; FN deposition inh: -1; RAD54 inh: 3; PDI turbidity: 7; PglD inh SP: 1

Results for CC(C(=O)Nc1ccc(Cl)cc1)N(C)Cc1cccs1 (stereo unspecified) ?
ERp5 block: 4; PglD DTNB: 23*; S100A4 inh HTS: -3; FN deposition inh: -5; RAD54 inh: 3; PDI turbidity: 9; PglD inh SP: -8

How did COc1ccc(F)cc1S(=O)(=O)N1CCC(C(N)=O)CC1 do in these assays?
PglD DTNB: 22*; RAD54 inh: 0; PDI turbidity: -2; PglD inh SP: -3

What do the screens show for `O=S1(=O)CCO[C@H]2Cc3ccccc3[C@H]2N1Cc1ccc(F)cc1`?
ERp5 block: -3; PglD DTNB: 27*; S100A4 inh HTS: 2; FN deposition inh: -2; RAD54 inh: 1; PDI turbidity: 0; PglD inh SP: -6

Results for O=C(NCc1ccco1)C1OCCc2ccccc21 (stereo unspecified) ?
PglD DTNB: 25*; RAD54 inh: 9; PDI turbidity: -5; PglD inh SP: -1

What do the screens show for `O=C(Cc1ccncc1)Nc1ccc2c(c1)[C@@H]1C[C@H](CC(=O)N3CCCCC3)O[C@@H](CO)[C@@H]1O2`?
ERp5 block: 2; PglD DTNB: -5; S100A4 inh HTS: -6; FN deposition inh: -3; RAD54 inh: 6

How did COc1ccc(/C=C(/NC(=O)c2ccccc2)C(=O)N2CCCC2)cc1 do in these assays?
ERp5 block: -4; PglD DTNB: 58*; S100A4 inh HTS: -4; FN deposition inh: 0; RAD54 inh: -5; PDI turbidity: 6; PglD inh SP: -7

Results for CC(C(=O)Nc1ccc(C#N)cc1)N(C)Cc1cccs1 (stereo unspecified) ?
ERp5 block: 1; PglD DTNB: -1; S100A4 inh HTS: -2; FN deposition inh: 4; RAD54 inh: 14; PDI turbidity: 12

Results for COc1ccc(CSc2nc(O)cc(=O)n2CC(C)C)cc1F ?
ERp5 block: 0; PglD DTNB: 21*; S100A4 inh HTS: 4; FN deposition inh: -11; RAD54 inh: 3; PDI turbidity: -6; PglD inh SP: 2

How did Clc1ccc(-c2noc(CN3CCCC3)n2)cc1 do in these assays?
PglD DTNB: 31*; RAD54 inh: -1; PDI turbidity: -8; PglD inh SP: -4

How did O=C(NNS(=O)(=O)c1ccccc1)c1sccc1-n1cccc1 do in these assays?
PglD DTNB: 3; FN deposition inh: -1; RAD54 inh: -15; PDI turbidity: 3

Results for C[C@@H]1CN([C@@H](C)CO)S(=O)(=O)c2ccc(-c3ccncc3)cc2O[C@H]1CN(C)C(=O)CN(C)C ?
ERp5 block: 8; PglD DTNB: -3; S100A4 inh HTS: -1; RAD54 inh: 15

Results for CC(C)OCCCn1c(=NC(=O)c2cccs2)c(C#N)cc2c(=O)n3ccccc3nc21 ?
ERp5 block: 0; PglD DTNB: 68*; S100A4 inh HTS: 1; FN deposition inh: 11; RAD54 inh: -12; PDI turbidity: -2; PglD inh SP: -8

Results for COc1ccc(CNCc2cccc(Cl)c2)cc1 ?
ERp5 block: 4; PglD DTNB: 30*; S100A4 inh HTS: 0; FN deposition inh: 5; RAD54 inh: -2; PDI turbidity: 0; PglD inh SP: 3

What do the screens show for `CC(C)CC#Cc1ccc2c(c1)O[C@@H](CN(C)C(=O)Cc1ccccc1)[C@@H](C)CN([C@H](C)CO)S2(=O)=O`?
ERp5 block: -2; PglD DTNB: -1; S100A4 inh HTS: 8; FN deposition inh: -20; RAD54 inh: 5

What do the screens show for `CC(C)NC(=O)Nc1ccc2c(c1)C(=O)N([C@@H](C)CO)C[C@@H](C)[C@@H](CN(C)Cc1ccncc1)OCCCC[C@H](C)O2`?
ERp5 block: -4; PglD DTNB: 0; S100A4 inh HTS: 5; RAD54 inh: -4

What do the screens show for `Cc1noc(C)c1NC(=O)Nc1ccc2c(c1)C(=O)N([C@H](C)CO)C[C@H](C)[C@H](CN(C)C(=O)Nc1ccc(F)cc1)O2`?
ERp5 block: 0; PglD DTNB: -3; S100A4 inh HTS: -9; FN deposition inh: 7; RAD54 inh: 6

What do the screens show for `Cc1cc(=O)[nH]c(SCC(=O)Nc2ccc(Br)cc2)c1C#N`?
PglD DTNB: 21*; FN deposition inh: -9; RAD54 inh: 5; PDI turbidity: 6; PglD inh SP: 3

What do the screens show for `COc1cc2cc(CCCOC(=O)c3ccc(C(F)(F)F)cc3)oc(=O)c2cc1OC`?
ERp5 block: 2; PglD DTNB: 35*; S100A4 inh HTS: -4; FN deposition inh: -5; RAD54 inh: 4; PDI turbidity: -5; PglD inh SP: 6

What do the screens show for `C[C@@H]1CN(C)C(=O)c2cccc(N)c2O[C@@H]1CN(C)C(=O)OC(C)(C)C`?
FN deposition inh: -13

How did CC(=O)N1CC2(C1)[C@@H](c1ccc(-c3cccc(F)c3)cc1)[C@@H](CO)N2CC1CCOCC1 do in these assays?
ERp5 block: 3; S100A4 inh HTS: -6

Results for COc1ccc2c3c([nH]c2c1)[C@H](CO)N(C(=O)C1CC1)CC31CN(C(=O)c2ccncc2)C1 ?
ERp5 block: 11; S100A4 inh HTS: -5

Results for O=S(=O)(c1ccc(F)cc1)N1CCCC(CO)C1 (stereo unspecified) ?
PglD DTNB: 33*; RAD54 inh: -10; PDI turbidity: -3; PglD inh SP: -2

How did C[C@H]1CN([C@@H](C)CO)C(=O)c2cccc(N(C)C)c2O[C@@H]1CN(C)C(=O)Nc1cccc2ccccc12 do in these assays?
ERp5 block: 1; PglD DTNB: 0; S100A4 inh HTS: -2; FN deposition inh: 4; RAD54 inh: 4

Results for CNC[C@@H]1Oc2ccccc2CC(=O)N(C)C[C@H]1C ?
FN deposition inh: -5

How did CCC(=O)Nc1ccc2c(c1)OC[C@H](C)N(C(=O)Cc1cccnc1)C[C@H](C)[C@@H](OC)CN(C)C2=O do in these assays?
FN deposition inh: 9
